# Reference: paper PMC6675461 (Bioorganic & medicinal chemistry, 2009)
# Where two headings read alike, the source gives them in different places.
# Columns and labels:
# [1] = tested on: three melanoma cell lines (B16-F1, A375, WM-164); experiment: SRB assay, average over melanoma cell lines and selectivity vs fibroblast; assay type: cell-based, human, mouse; settings: for Ratio = (IC50 of fibroblast cell)/(the average IC50 of melanoma cell lines): selectivity, fold
# DU 145 cells = experiment: SRB antiproliferative assay, DU 145 prostate cancer cells; assay type: cell-based, human; settings: read-out: IC50 ± SEM DU 145
# In short: (§1)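 Prostate cancer cells were grown in RPMI1640 with 10% FBS at 37 °C, 5% CO2. Cells were fixed with 10% TCA and stained with 0.4% SRB, and absorbance was read at 540 nm. IC50 came from nonlinear regression of % survival versus concentration.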
# LNCaP cells [2] = experiment: SRB antiproliferative assay, LNCaP prostate cancer cells; assay type: cell-based, human; settings: 96 h, read-out: IC50 ± SEM LNCaP
# In short: as §1
# PPC-1 cells = experiment: SRB antiproliferative assay, PPC-1 prostate cancer cells; assay type: cell-based, human; settings: read-out: IC50 ± SEM PPC-1
# In short: as §1
# [3] = tested on: NCI-60 human tumor cell lines; experiment: NCI-60 human tumor cell line anticancer drug screen; assay type: cell-based
# A375 cells [4] = experiment: Flow cytometric cell cycle analysis, A375; assay type: cell-based, human; settings: A375, tested 1, 5, 10, 20 μM, 48 h
# LNCaP cells [5] = experiment: Flow cytometric cell cycle analysis, LNCaP; assay type: cell-based, human; settings: tested 1, 5, 10, 20 μM, 48 h
# A375 cells [6] = experiment: Melanoma colony-formation assay; assay type: cell-based, human; settings: 14 days
# In short: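 A375 cells were plated at colony-forming density (2000 per well) in DMEM with FBS and antibiotic-antimycotic at 37 °C, 5% CO2. Test compound was added at 2, […], with matching DMSO dilution as vehicle control. After 14 days' growth, colonies were stained with 0.1% […] for 30 min, rinsed and counted with an automated colony counter.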
# A375 melanoma tumors = experiment: A375 melanoma xenograft in athymic nude mice; assay type: in vivo
# PC-3 cells = experiment: SRB antiproliferative assay, PC-3 prostate cancer cells; assay type: cell-based, human; settings: read-out: IC50 ± SEM PC-3
# RH7777 cells = experiment: SRB assay, RH7777 control cells; assay type: cell-based; settings: Homo sapiens, RH7777, 96 h, read-out: IC50 ± SEM RH7777
# In short: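 PC-3 cells were grown in RPMI1640 with 10% FBS, and RH7777 cells in DMEM with 10% FBS, both at 37 °C, 5% CO2. Cells were fixed with 10% TCA, stained with 0.4% SRB and read at 540 nm. IC50 came from nonlinear regression of % survival versus concentration.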
# LPA1 = LPA1 (Homo sapiens, UniProt Q92633); experiment: FLIPR intracellular calcium mobilization assay, LPA1-transfected Chem-1 cells; assay type: cell-based; settings: for agonist activity on LPA1, in words: top concentration 10 μM, 15% activation of oleoyl-LPA Emax = agonist
# LPA1, sequence (Q92633 whole entry, species assumed): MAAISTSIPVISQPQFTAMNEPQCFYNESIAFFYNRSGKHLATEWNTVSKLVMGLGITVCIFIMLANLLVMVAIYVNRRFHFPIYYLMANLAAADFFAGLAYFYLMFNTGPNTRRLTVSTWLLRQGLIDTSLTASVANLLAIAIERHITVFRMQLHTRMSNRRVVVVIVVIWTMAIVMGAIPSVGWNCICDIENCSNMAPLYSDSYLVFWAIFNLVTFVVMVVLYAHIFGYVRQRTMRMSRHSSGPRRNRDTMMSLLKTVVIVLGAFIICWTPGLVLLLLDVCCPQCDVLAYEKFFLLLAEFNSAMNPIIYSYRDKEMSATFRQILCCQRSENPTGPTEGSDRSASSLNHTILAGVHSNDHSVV
# LPA3 = target: T1, LPA3 (Homo sapiens, UniProt Q9UBY5); experiment: FLIPR intracellular calcium mobilization assay, LPA3-transfected Chem-1 cells; assay type: cell-based; settings: for agonist activity on LPA3, in words: top concentration 10 μM, 15% activation of oleoyl-LPA Emax = agonist
# T1 sequence (Q9UBY5 1-353): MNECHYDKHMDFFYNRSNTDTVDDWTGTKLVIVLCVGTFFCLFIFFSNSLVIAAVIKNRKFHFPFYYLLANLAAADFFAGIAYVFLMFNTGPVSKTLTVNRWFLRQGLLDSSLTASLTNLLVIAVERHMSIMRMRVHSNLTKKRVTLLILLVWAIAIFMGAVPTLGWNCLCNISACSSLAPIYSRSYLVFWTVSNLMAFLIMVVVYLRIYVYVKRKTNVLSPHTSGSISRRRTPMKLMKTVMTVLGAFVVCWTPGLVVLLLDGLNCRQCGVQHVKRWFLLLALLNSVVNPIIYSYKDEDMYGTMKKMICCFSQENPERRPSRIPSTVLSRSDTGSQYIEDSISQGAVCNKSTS
# LPA5 = LPA5 (Homo sapiens, UniProt Q9H1C0); experiment: FLIPR intracellular calcium mobilization assay, LPA5-transfected Chem-1 cells; assay type: cell-based; settings: for agonist activity on LPA5, in words: top concentration 10 μM, 15% activation of oleoyl-LPA Emax = agonist
# LPA5, sequence (Q9H1C0 whole entry, species assumed): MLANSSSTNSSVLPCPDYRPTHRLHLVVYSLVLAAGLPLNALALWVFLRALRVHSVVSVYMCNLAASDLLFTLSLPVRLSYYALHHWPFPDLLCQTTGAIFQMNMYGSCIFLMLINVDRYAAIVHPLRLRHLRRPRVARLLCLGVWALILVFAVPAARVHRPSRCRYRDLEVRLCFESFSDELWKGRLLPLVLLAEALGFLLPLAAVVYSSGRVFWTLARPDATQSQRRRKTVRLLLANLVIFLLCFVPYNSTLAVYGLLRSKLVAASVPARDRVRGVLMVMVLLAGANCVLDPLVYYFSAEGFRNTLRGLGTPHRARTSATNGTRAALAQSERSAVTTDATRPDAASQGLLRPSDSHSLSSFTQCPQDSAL
# B16-F1 cells = experiment: SRB antiproliferative assay, B16-F1 melanoma cells; assay type: cell-based, mouse; settings: read-out: IC50 ± SEM B16-F1, 48 h, diastereomeric mixtures
# In short: (§2)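 Melanoma lines (human A375, WM-164; mouse B16-F1) and human dermal fibroblasts were grown in DMEM with 5% FBS, 1% antibiotic/antimycotic and bovine insulin (5 μg/mL) at 37 °C, 5% CO2. Diastereomeric mixtures were applied over a wide concentration range for 48 h. Cells were then TCA-fixed (10%), washed, air-dried overnight and SRB-stained, with absorbance read at 560 nm. IC50 (50% growth inhibition versus untreated) was obtained by nonlinear regression.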
# A375 cells [7] = experiment: SRB antiproliferative assay, A375 melanoma cells; assay type: cell-based, human; settings: read-out: IC50 ± SEM A375; SRB, 48 h, diastereomeric mixtures
# In short: as §2
# WM-164 cells = experiment: SRB antiproliferative assay, WM-164 melanoma cells; assay type: cell-based, human; settings: read-out: IC50 ± SEM WM-164; SRB, 48 h, diastereomeric mixtures
# In short: as §2
# [8] = tested on: Human dermal fibroblast cells; experiment: SRB assay, fibroblast control cells; assay type: cell-based; settings: read-out: IC50 ± SEM Fibroblast, 48 h, control cell line for melanoma
# In short: as §2
# [9] = tested on: four prostate cancer cell lines (DU 145, PC-3, LNCaP, PPC-1); experiment: SRB assay, average over prostate cancer cell lines and selectivity vs RH7777; assay type: cell-based, human; settings: for IC50: read-out: Aver. (average IC50 of four prostate cells IC50s), DU 145, PC-3, LNCaP, PPC-1; for Ratio = (IC50 of RH7777 cell)/(average IC50 of prostate cell lines): selectivity, fold
# In short: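 The control line was LPL receptor-negative RH7777 in DMEM/10% FBS. The prostate IC50s were averaged. Selectivity = IC50 in RH7777 divided by the average tumor-cell IC50.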
# [10] = Fibroblast, read-out: Aver. (average IC50 of three melanoma cells IC50s)
# [11] = against oleoyl-LPA at EC80, top concentration 10 μM
# [12] = read-out: Aver. (average IC50 of three melanoma cells IC50s), B16-F1, A375, WM-164
compound,measurement,setting,value
"CCCCCCCCCCCCCCCCNC(=O)[C@@H]1CSC(c2ccc(NC(C)=O)cc2)N1 (mixture of isomers) [Compound 1b, (2RS,4R)-2-(4-Acetylamino-phenyl)-thiazolidine-4-carboxylic acid hexadecylamide]",IC50,[1]; [10],1800 nM
same,IC50,"[1]; Fibroblast, read-out: IC50 range over melanoma cell lines",700 to 2100 nM
same,IC50,"DU 145 cells; Homo sapiens, DU-145, 96 h",1700 ± 100 nM
same,IC50,"LNCaP cells [2]; Homo sapiens, LNCaP",1000 ± 100 nM
same,IC50,"PPC-1 cells; Homo sapiens, PPC-1, 96 h",400 ± 100 nM
same,GI50,[3]; read-out: GI50 melanoma,130 to 1480 nM
same,GI50,[3]; read-out: GI50 prostate cancer,170 to 270 nM
same,GI50,"[3]; read-out: GI50 range, all nine types of cancer cells",120 to 10900 nM
same,concentration at which accumulation of cells in sub-G1 phase became apparent,A375 cells [4],5 µM
same,concentration at which accumulation of cells in sub-G1 phase became apparent,LNCaP cells [5],5 µM
same,inhibition of A375 colony formation,A375 cells [6]; 2 μM,effectively inhibit
same,inhibition of A375 colony formation,A375 cells [6]; 100 μM,completely inhibited
same,body weight change during the experiment,"A375 melanoma tumors; nude mice, treatment groups",no significant body weight loss
"CCCCCCCCCCCCCCCCNC(=O)[C@@H]1CSC(c2cc(OC)c(OC)c(OC)c2)N1 (mixture of isomers) [Compound 3ad, (2RS,4R)-2-(3,4,5-Trimethoxy-phenyl)-thiazolidine-4-carboxylic acid hexadecylamide]",IC50,[1]; [10],1200 nM
same,IC50,"DU 145 cells; Homo sapiens, DU-145, 96 h",1700 ± 100 nM
same,IC50,"PC-3 cells; Homo sapiens, PC-3, 96 h",1800 ± 100 nM
same,IC50,"LNCaP cells [2]; Homo sapiens, LNCaP",800 ± 100 nM
same,IC50,"PPC-1 cells; Homo sapiens, PPC-1, 96 h",400 ± 100 nM
same,IC50,RH7777 cells,7200 ± 100 nM
same,concentration at which accumulation of cells in sub-G1 phase became apparent,A375 cells [4],5 µM
same,concentration at which accumulation of cells in sub-G1 phase became apparent,LNCaP cells [5],5 µM
same,"antagonist activity on LPA1, in words",LPA1; [11],did not exhibit any dose-dependent antagonist activity
same,"agonist activity on LPA1, in words",LPA1,did not exhibit any dose-dependent agonist activity
same,"antagonist activity on LPA3, in words",LPA3; [11],did not exhibit any dose-dependent antagonist activity
same,"agonist activity on LPA3, in words",LPA3,did not exhibit any dose-dependent agonist activity
same,"antagonist activity on LPA5, in words",LPA5; [11],did not exhibit any dose-dependent antagonist activity
same,"agonist activity on LPA5, in words",LPA5,did not exhibit any dose-dependent agonist activity
same,inhibition of A375 colony formation,A375 cells [6]; 2 μM,effectively inhibit
same,inhibition of A375 colony formation,A375 cells [6]; 20 μM,almost completely inhibited
same,inhibition of A375 colony formation,A375 cells [6]; 100 μM,completely inhibited
"CN(C)/N=N/c1[nH]cnc1C(N)=O [DTIC, dacarbazine]","Antiproliferative activity on melanoma cell lines, in words","[1]; reference compounds, in vitro",inactive
same,tumor growth inhibition,"A375 melanoma tumors; 60 mg/kg i.p. once daily, end of treatment, nude mice",42%
same,body weight change during the experiment,"A375 melanoma tumors; mouse, in vivo",no significant body weight loss
"Cc1noc(-c2ccc(CSCCC(=O)O)cc2)c1NC(=O)OC(C)c1ccccc1Cl (stereo not shown) [Ki16425, reference compound]","agonist activity on LPA1, in words",LPA1,did not show agonist effect
same,"agonist activity on LPA3, in words",LPA3,did not show agonist effect
same,"agonist activity on LPA5, in words",LPA5,did not show agonist effect
"(2RS,4R)-2-(4-Acetylamino-phenyl)-thiazolidine-4-carboxylic acid (1-methyl-octadecyl)-amide [Compound 3ia]",IC50,B16-F1 cells,18900 ± 1300 nM
same,IC50,A375 cells [7],20600 ± 2100 nM
same,IC50,WM-164 cells,10700 ± 900 nM
same,IC50,[8],> 100000 nM
same,"fold decrease in potency compared with 1b, melanoma cells",[1]; from average IC50,9.3 fold
same,IC50,[1]; [12],16700 nM
same,IC50,"DU 145 cells; SRB, 96 h, Table 2",3900 ± 400 nM
same,IC50,"PC-3 cells; SRB, 96 h, Table 2",3700 ± 200 nM
same,IC50,"LNCaP cells [2]; SRB, Table 2",1800 ± 100 nM
same,IC50,"PPC-1 cells; SRB, 96 h, Table 2",800 ± 100 nM
same,"fold decrease in potency compared with 1b, prostate cancer cells",[9]; from average IC50,2.4 fold
same,IC50,[9],2600 nM
same,Ratio = (IC50 of RH7777 cell)/(average IC50 of prostate cell lines),[9],3.6
"(2RS,4R)-2-(4-Acetylamino-phenyl)-thiazolidine-4-carboxylic acid-(9H-fluoren-2-yl)-amide [Compound 3id]",IC50,B16-F1 cells,3900 ± 300 nM
same,IC50,A375 cells [7],2100 ± 100 nM
same,IC50,WM-164 cells,1700 ± 100 nM
same,IC50,[8],28900 ± 1000 nM
same,IC50,[1]; [12],2600 nM
same,Ratio = (IC50 of fibroblast cell)/(the average IC50 of melanoma cell lines),[1],11.3
same,IC50,"DU 145 cells; SRB, 96 h, Table 2",1900 ± 300 nM
same,IC50,"PC-3 cells; SRB, 96 h, Table 2",2100 ± 100 nM
same,IC50,"LNCaP cells [2]; SRB, Table 2",3500 ± 700 nM
same,IC50,"PPC-1 cells; SRB, 96 h, Table 2",1600 ± 100 nM
same,IC50,[9],2300 nM
same,Ratio = (IC50 of RH7777 cell)/(average IC50 of prostate cell lines),[9],2.4
"(2RS,4R)-3-Acetyl-2-(4-acetylamino-phenyl)-thiazolidine-4-carboxylic acid hexadecylamide [Compound 4]",IC50,B16-F1 cells,15000 ± 800 nM
same,IC50,A375 cells [7],12600 ± 500 nM
same,IC50,WM-164 cells,20400 ± 800 nM
same,IC50,[8],57700 ± 1300 nM
same,IC50,[1]; [12],16000 nM
same,Ratio = (IC50 of fibroblast cell)/(the average IC50 of melanoma cell lines),[1],3.6
same,IC50,"DU 145 cells; SRB, 96 h, Table 2",14900 ± 2200 nM
same,IC50,"PC-3 cells; SRB, 96 h, Table 2",9000 ± 1300 nM
same,IC50,"LNCaP cells [2]; SRB, Table 2",10600 ± 600 nM
same,IC50,"PPC-1 cells; SRB, 96 h, Table 2",6800 ± 800 nM
same,IC50,[9],10300 nM
same,Ratio = (IC50 of RH7777 cell)/(average IC50 of prostate cell lines),[9],1.3
